Measured values from different studies.
Lines come from different studies, so protocols differ.

Cc1nc2ccc(OCc3ccc(C(F)(F)F)cc3)cc2[nH]1
Cmax (male BALB/c mouse; plasma; intravenous; 1 mg/kg): 4540 ng/mL

Cc1ncsc1-c1ccc([C@H](C)NC(=O)[C@@H]2C[C@@H](O)CN2C(=O)[C@@H](NC(=O)CCCCCCCCCCC(=O)NCCCn2cc(-c3ccc4c(c3)CCN4C(=O)Cc3cccc(OC(F)(F)F)c3)c3c(N)ncnc32)C(C)(C)C)cc1
Cmax (mouse; plasma; intravenous; 1 mg/kg): 2330 ng/mL

Cc1cc(-c2ccnc3[nH]cc(F)c23)cc(F)c1[C@@]1(O)[C@H](C)CN(C2CCS(=O)(=O)CC2)C[C@@H]1C
Cmax (male CD-1 mouse; plasma; intravenous; 1 mg/kg): 1620 ng/mL

Cc1ccc(N(c2ccc(NC(=O)CN(C)c3ccccc3N3CCCC3=O)cc2)C(C)C)cc1
Cmax (male CD-1 mouse; plasma; oral; 20 mg/kg): 1000 ng/mL

CCOC(=O)c1c(NC(=O)CNC(C)C)sc2c1CCCCC2
Cmax (male mouse; plasma; intraperitoneal; 5 mg/kg; single dose): 193 ng/mL

O=C1CCC(N2Cc3cc(C4CCN(Cc5ccccc5)CC4)ccc3C2=O)C(=O)N1 (stereo not drawn)
Cmax (male CD-1 mouse; plasma; oral; 3 mg/kg): 273 ng/mL

CC[C@H](C)[C@H](NC(=O)[C@H](CCC(=O)O)NC(=O)[C@H](CO)NC(=O)[C@@H](NC(=O)[C@@H](N)CO)C(C)C)C(=O)N[C@@H](CCC(N)=O)C(=O)N[C@@H](CC(C)C)C(=O)N[C@@H](CCSC)C(=O)N[C@@H](Cc1cnc[nH]1)C(=O)N[C@@H](CC(N)=O)C(=O)N[C@@H](CC(C)C)C(=O)NCC(=O)N[C@@H](CCCCN)C(=O)N[C@@H](Cc1cnc[nH]1)C(=O)N[C@@H](CC(C)C)C(=O)N[C@@H](CC(N)=O)C(=O)N[C@@H](CO)C(=O)N[C@@H](CCSC)C(=O)N[C@@H](CCC(=O)O)C(=O)N[C@@H](CCCNC(=N)N)C(=O)N[C@H](C(=O)N[C@@H](CCC(=O)O)C(=O)N[C@@H](Cc1c[nH]c2ccccc12)C(=O)N[C@@H](CC(C)C)C(=O)N[C@@H](CCCNC(=N)N)C(=O)N[C@@H](CCCCN)C(=O)N[C@@H](CCCCN)C(=O)N[C@@H](CC(C)C)C(=O)N[C@@H](CCC(N)=O)C(=O)N[C@@H](CC(=O)O)C(=O)N[C@H](C(=O)N[C@@H](Cc1cnc[nH]1)C(=O)N[C@@H](CC(N)=O)C(=O)N[C@@H](Cc1ccccc1)C(N)=O)C(C)C)C(C)C
Cmax (female CD-1 mouse; serum; intravenous; 10 nmol/kg): 8 nM

CN(C)C(=O)c1cc2cnc(Nc3ccc(-c4ccc5c(=O)cc(N6CCOCC6)oc5c4)cc3)nc2n1C1CCCC1.Cl
Cmax (BALB/c mouse; plasma; intravenous; 2 mg/kg): 3690 ng/mL

NCc1cc2c(cc1F)C(=O)N(C1CCC(=O)NC1=O)C2 (stereo not drawn)
Cmax (male CD-1 mouse; plasma; oral; 10 mg/kg): 97.2 ng/mL

NCc1ccc(-c2nn(Cc3ccccc3)c3ccccc23)o1
Cmax (male CD-1 mouse; plasma; oral; 10 mg/kg): 395 ng/mL

OCc1nc2ccc(NCc3ccc(C(F)(F)F)cc3)cc2[nH]1
Cmax (male BALB/c mouse; plasma; oral; 10 mg/kg): 1790 ng/mL

COC1=CC(c2ccc[nH]2)=N/C1=C\c1[nH]c(Cc2ccc(OC(F)(F)F)cc2)cc1Cc1ccc(OC(F)(F)F)cc1
Cmax (male CD-1 mouse; plasma; oral; 40 mg/kg; single dose): 3950 ng/mL

COc1cccc2c(N3CCC(CCP(=O)(O)O)CC3)ncnc12
Cmax (female BALB/c mouse; serum; subcutaneous; 50 mg/kg; tumour-bearing): 23000 ng/mL

Cc1cc(-c2ccnc3[nH]cc(F)c23)cc(F)c1[C@@]1(O)[C@H](C)CN(C(=O)CN)C[C@@H]1C
Cmax (male CD-1 mouse; plasma; oral; 3 mg/kg): 1260 ng/mL

CC(C)(C)c1sc2ncnc(Oc3c(F)cccc3OC(F)(F)F)c2c1-c1ccc(Cl)cc1
Cmax (mouse; plasma; oral; 30 mg/kg; single dose): 10300 ng/mL

NCc1ccc(-c2nn(Cc3ccncc3)c3ccccc23)o1
Cmax (male CD-1 mouse; plasma; intraperitoneal; 30 mg/kg): 1150 ng/mL

COC1=CC(c2ccc[nH]2)=N/C1=C\c1cc(Cc2ccc(OC(F)(F)F)cc2)c(C)[nH]1.Cl
Cmax (male CD-1 mouse; plasma; oral; 40 mg/kg; single dose): 161 ng/mL

COc1cc(C2C3=C(COC3=O)N(CCO)c3cc4c(cc32)CCC4)cc(OC)c1OC (stereo not drawn)
Cmax (female C57BL/6 mouse; plasma; intraperitoneal; 50 mg/kg): 1040 ng/mL

Cc1ncsc1-c1ccc([C@H](CC(=O)N2CCN(c3ccc(C#Cc4ccc(C(=O)N5CCC(n6cc(-c7ccc8c(c7)CCN8C(=O)Cc7cccc(OC(F)(F)F)c7)c7c(N)ncnc76)CC5)cc4)cn3)CC2)NC(=O)[C@@H]2C[C@@H](O)CN2C(=O)[C@@H](NC(=O)C2(F)CC2)C(C)(C)C)cc1
Cmax (male C57BL/6 mouse; plasma; intravenous; 1 mg/kg): 19600 ng/mL

Cc1ccc(OCC(=O)N[C@@H](Cc2c[nH]c3ccccc23)C(=O)OC(C)C)cc1
Cmax (male Sprague-Dawley mouse; plasma; intravenous; 10 mg/kg): 1840 ng/mL

OCc1ccc(-c2nn(Cc3ccccc3)c3ccccc23)o1
Cmax (male CD-1 mouse; plasma; oral; 10 mg/kg): 220 ng/mL
